Our source for the Activity, IC50 and IC90 values is ChEMBL document CHEMBL4699407, “Isoquinoline thiosemicarbazone displays potent anticancer activity with in vivo efficacy against aggressive leukemias” (RSC Med Chem, 2020).

The test system of assay [1] is 143B. The assay can be described thus: Cytotoxicity against human 143-BTK cells assessed as reduction in cell viability at 25 to 100 nM incubated for 48 hrs by trypan blue assay. To be noted: dose nM 25-100, time 48.0 hrs. It counts as functional, cell-based. The procedure, abridged: (§1)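 143 BTK parental (WT) and ρ0 cells were exposed to the indicated compound concentrations plus 20 μM Cu(II) for 48 h. Viable cells were counted by trypan blue staining on a Vi-Cell counter. Mean ± SD, n = 2, Student t-test.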

Assay [2] can be described thus: Cytotoxicity against human PaTu 8902 cells assessed as reduction in cell viability in presence of Cu2+ incubated for 72 hrs by cell titer-glo luminescent cell viability assay. It counts as functional, cell-based. To be noted: PaTu 8902, 72 h. The procedure, abridged: (§2)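 Cells were grown in DMEM or RPMI with 10% FBS, without antibiotics, at 37 °C, 20% O2, 5% CO2. Adherent lines were seeded at 500 cells/well. Serially diluted compound was given with 20 μM Cu(II) (CuCl2) for 72 h; leukemia models received pre-formed 1:1 copper complex. ATP was read by CellTiter-Glo luminescence. IC50 is relative to DMSO-treated cells.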
For orientation: In ATP-based viability assays light output follows the ATP content of the culture.

For assay [3], the system named is MOLT-4. The assay can be described thus: Cytotoxicity against human MOLT-4 cells assessed as reduction in cell viability in presence of Cu2+ incubated for 72 hrs by cell titer-glo luminescent cell viability assay. The assay is classed as functional, cell-based. To be noted: MOLT-4, 72 h. The method, boiled down: as §2
Assay [4] has as its system MIA PaCa-2. The assay can be described thus: Induction of apoptosis in human MIA PaCa-2 cells assessed as decrease in viable cells at 25 nM in presence of ATRi incubated for 72 hrs by annexin V and propidium iodide staining based flow cytometry analysis relative to control. The assay is classed as functional. The procedure, abridged:
(§3)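 Cells given 25 nM compound with or without 20 μM Cu(II) and/or the ATR inhibitor VE-822 at 250 nM for 72 h. Stained with annexin V-FITC and propidium iodide, then analysed on a five-laser flow cytometer to score viable, early apoptotic, late apoptotic and necrotic fractions against vehicle.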
For orientation: In flow cytometry, cells or beads pass a laser one at a time.

Assay [5] relates to MIA PaCa-2. The assay can be described thus: Cytotoxicity against human MIA PaCa2 cells assessed as reduction in cell viability at 25 nM in presence of Fe2+ incubated for 72 hrs by cell titer-glo luminescent cell viability assay. It counts as functional, cell-based. The procedure, abridged:
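MIAPACA2 cells were exposed to compound for 72 h with 20 μM Fe(II) or Zn(II) supplement. Proliferation was read by CellTiter-Glo ATP luminescence.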

Assay [6] concerns MIA PaCa-2. The assay can be described thus: Induction of apoptosis in human MIA PaCa-2 cells assessed as increase in late apoptotic cells at 25 nM incubated for 72 hrs by annexin V and propidium iodide staining based flow cytometry analysis relative to control. The assay is classed as functional. The procedure, abridged: as §3
The test system of assay [7] is YAPC. Nature of the assay: Cytotoxicity against human YAPC cells assessed as reduction in cell viability in presence of Cu2+ incubated for 72 hrs by cell titer-glo luminescent cell viability assay. The assay is classed as functional, cell-based. The method, boiled down: as §2
The test system of assay [8] is MIA PaCa-2. The assay can be described thus: Cytotoxicity against human MIA PaCa2 cells assessed as reduction in cell viability in presence of Cu2+ incubated for 72 hrs by cell titer-glo luminescent cell viability assay. To be noted: MIA PaCa-2, 72 h. It counts as functional, cell-based. The method, boiled down:
as §2

Assay [9] has as its system MIA PaCa-2. The assay can be described thus: Induction of DNA damage in human MIA PaCa-2 cells assessed as decrease in ATP level at 25 nM in presence of Cu2+ incubated for 48 hrs by LC-MS/MS analysis. The assay is classed as functional, cell-based. The procedure, abridged: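 MIAPACA2 cells were given 25 nM compound plus 20 μM Cu(II) for 48 h in glucose-free DMEM with 10% dialyzed FBS and 11 mM [U-13C6]glucose. Nucleotide pools were quantified by LC-MS/MS with multiple reaction monitoring. Mean ± SD, n = 3, two-way ANOVA with Bonferroni correction.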

Assay [10] deals with MIA PaCa-2. The assay can be described thus: Induction of apoptosis in human MIA PaCa-2 cells assessed as increase in early apoptotic cells at 25 nM in presence of Cu2+ and ATRi incubated for 72 hrs by annexin V and propidium iodide staining based flow cytometry analysis relative to control. It counts as functional. The method, boiled down: as §3
Assay [11] relates to MIA PaCa-2. The assay can be described thus: Induction of DNA damage in human MIA PaCa-2 cells assessed as decrease in dATP level at 25 nM in presence of Cu2+ incubated for 48 hrs by LC-MS/MS analysis. The assay is classed as functional, cell-based. The method, boiled down:
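Cells in DMEM or RPMI with 10% FBS, 37 °C, 5% CO2. Treated with 25 nM compound plus 20 μM Cu(II) for 48 h. Nucleotide pools quantified by LC-MS/MS with multiple reaction monitoring. Cells were in glucose-free DMEM with 10% dialyzed FBS and 11 mM [U-13C6]glucose for 48 h, and glucose-labeled pools were compared. Mean ± SD, n = 3, two-way ANOVA with Bonferroni correction.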

The subject of assay [12] is MIA PaCa-2. The assay can be described thus: Cytotoxicity against human MIA PaCa2 cells assessed as reduction in cell viability at 25 nM in presence of Cu2+ and 2-DG incubated for 48 hrs by trypan blue assay. It counts as functional, cell-based. The method, boiled down: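 MIAPACA2 cells were given 25 nM compound plus 20 μM Cu(II), with or without 2-deoxyglucose (2 mM), for 48 h. Viability was read by trypan blue staining on a Vi-Cell counter. Mean ± SD, n = 2, Student t-test.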

Assay [13] relates to MIA PaCa-2. Nature of the assay: Induction of apoptosis in human MIA PaCa-2 cells assessed as increase in necrotic cells at 25 nM in presence of Cu2+ and ATRi incubated for 72 hrs by annexin V and propidium iodide staining based flow cytometry analysis relative to control. It counts as functional. The procedure, abridged:
as §3

Assay [14] has as its system SW1990. The assay can be described thus: Cytotoxicity against human SW1990 cells assessed as reduction in cell viability in presence of Cu2+ incubated for 72 hrs by cell titer-glo luminescent cell viability assay. To be noted: SW1990, 72 h. The assay is classed as functional, cell-based. The procedure, abridged: as §2
The subject of assay [15] is 143B. Nature of the assay: Cytotoxicity against human 143-BTK Rho0 cells assessed as reduction in cell viability at 25 to 100 nM incubated for 48 hrs by trypan blue assay. To be noted: dose nM 25-100, time 48.0 hrs. It counts as functional, cell-based. The method, boiled down: as §1
For assay [16], the system named is MIA PaCa-2. The assay can be described thus: Induction of DNA damage in human MIA PaCa-2 cells assessed as increase in pH2A.X phosphorylation at 10 nM in presence of Cu2+ incubated for 48 hrs by immunoblot assay. It counts as functional, cell-based. The procedure, abridged: (§4)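 Treated with 10 nM compound plus 20 μM Cu(II). Lysed in RIPA buffer with protease and phosphatase inhibitors, then sonicated and centrifuged at 20 000g, 4 °C. Protein measured by micro BCA, and equal amounts run on bis-tris gels. Primary antibodies in 5% BSA/TBST; HRP-linked anti-rabbit or anti-mouse secondaries at 1:2500. Chemiluminescent detection on film; representative blot.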

Assay [17] has as its system MIA PaCa-2. The assay can be described thus: Induction of apoptosis in human MIA PaCa-2 cells assessed as increase in necrotic cells at 25 nM in presence of ATRi incubated for 72 hrs by annexin V and propidium iodide staining based flow cytometry analysis relative to control. The assay is classed as functional. The procedure, abridged: as §3
The test system of assay [18] is MIA PaCa-2. Nature of the assay: Induction of apoptosis in human MIA PaCa-2 cells assessed as increase in necrotic cells at 25 nM incubated for 72 hrs by annexin V and propidium iodide staining based flow cytometry analysis relative to control. It counts as functional. The procedure, abridged:
as §3

For assay [19], the system named is MIA PaCa-2. The assay can be described thus: Induction of apoptosis in human MIA PaCa-2 cells assessed as reduction in viable cells at 25 nM in presence of Cu2+ and ATRi incubated for 72 hrs by annexin V and propidium iodide staining based flow cytometry analysis relative to control. It counts as functional. The procedure, abridged:
as §3

Assay [20] has as its system MIA PaCa-2. The assay can be described thus: Induction of DNA damage in human MIA PaCa-2 cells assessed as increase in CHEK1 phosphorylation at 10 nM in presence of Cu2+ incubated for 48 hrs by immunoblot assay. The assay is classed as functional, cell-based. The method, boiled down:
as §4
Background: Immunoblotting shows a protein as a band on a membrane.

In assay [21] the test system is MIA PaCa-2. The assay can be described thus: Induction of apoptosis in human MIA PaCa-2 cells assessed as increase in late apoptotic cells at 25 nM in presence of Cu2+ incubated for 72 hrs by annexin V and propidium iodide staining based flow cytometry analysis relative to control. It counts as functional. The procedure, abridged:
as §3

Activity calls are given as the source filed them. No cut-off for these calls is given here.

As a reminder, the IC50 is the midpoint of a concentration-inhibition curve. For orientation: IC90 means the point of the concentration-response curve where the effect stands at 90%. Turning to `CN(C)C(=S)NN=Cc1nccc2cc(F)ccc12`, the outcome in assay [1], in [5], in assay [12], in [16] and in [20] was Active. Also, the IC50 in assay [2], in assay [3], in [7] and in assay [14] was 1 nM in each case. Also, the Activity in assay [4] came to 64.7%; in [6] it was 0.79%; in [10], 24.8%; in [13], 4.72%; in assay [17], 7.34%; in [18], 2.49%. Further, the Activity is given as 27.8% in assay [19] and 3.68% in assay [21]. Further, the IC90 in [8] was 21.6 nM. Also, the outcome in assay [9], in [11] and in assay [15] was inactive.
